Test results published in publication PMC8277203 (The Journal of Clinical Endocrinology and Metabolism, 2021).

Assays:
Type in all cases: in vivo, human
[1] = system: patients with postbariatric hypoglycemia (PBH); test: Safety: treatment-emergent adverse events, laboratory and physical findings
[2] = Plasma avexitide pharmacokinetics at end of each 14-day treatment period
How it was run: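 Plasma for drug concentration was drawn at the end of each 14-day SC regimen (30 mg every 12 h; 60 mg each morning) on days 29 and 43. Sampling times were −90, 0, 60, 180 and 330 min […], with the trough taken immediately before the −90 min dose. C0, Cmax and AUC0-t were summarised descriptively.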

[3] = system: patients with postbariatric hypoglycemia (PBH); test: Outpatient blinded continuous glucose monitoring; details: for No. events <54 mg/dL 8 AM-12 AM, mean value (SD) / No. events <54 mg/dL 12 AM-8 AM, mean value (SD): CGM, sustained at least 15 minutes, normalized to 14 days; for No. events <54 mg/dL 8 AM-12 AM, mean value (SD) / No. events <54 mg/dL 12 AM-8 AM, mean value (SD) / % Time <54 mg/dL 8 AM-12 AM, mean value (SD) / % Time >250 mg/dL 24 hours, mean value (SD): N = 17; for % Time <54 mg/dL 8 AM-12 AM, mean value (SD) / % Time >250 mg/dL 24 hours, mean value (SD): percentage of CGM values
How it was run: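 Blinded CGM was worn at home through three 14-day periods (placebo, then SC test compound 30 mg twice daily or 60 mg once daily), with two injections daily for blinding. Read-outs were % CGM values <54 mg/dL (8 am–12 am or 12 am–8 am) or >250 mg/dL, normalised to 14 days. LS means were placebo-adjusted by mixed-effect model (treatment, sequence, period fixed; subject within sequence random).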

[4] = system: patients with postbariatric hypoglycemia (PBH); test: Mixed-meal tolerance testing; details: for GLP-1, AUC(0–180), mean value (SD) / Glucagon, AUC(0–180), mean value (SD) / Glucose, AUC(0–180), mean value (SD) / GLP-1, fasting, mean value (SD) / GLP-1, peak, mean value (SD) / Glucagon, fasting, mean value (SD) / Glucagon, peak, mean value (SD) / Glucose, AUC(peak:nadir), mean value (SD) / Glucose, fasting, mean value (SD) / Glucose, peak, mean value (SD) / Insulin, fasting, mean value (SD) / Glucose, nadir (primary endpoint), mean value (SD) / Insulin, peak (secondary endpoint), mean value (SD): 14 days, N = 17; for GLP-1, AUC(0–180), mean value (SD) / Glucagon, AUC(0–180), mean value (SD) / Glucose, AUC(0–180), mean value (SD): 0 to 180 minutes; for Glucose, nadir (primary endpoint), mean value (SD): postprandial plasma, within 3 hours of MMTT; for Insulin, peak (secondary endpoint), mean value (SD): postprandial; for Participants requiring rescue during MMTT: vs 47% with placebo
How it was run: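 Crossover design: 18 female patients got SC placebo for 14 days, then the test compound at 30 mg every 12 h and 60 mg each morning for 14 days each, in random order. After an overnight fast, each period ended with a 180-min MMTT: 64 g carbohydrate drink over 10 min. Plasma glucose, insulin, C-peptide, GLP-1 and glucagon were sampled every 15 min. Rescue was IV dextrose (point-of-care glucose ≤50 mg/dL with neuroglycopenic symptoms, or ≤40 mg/dL).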

[5] = system: patients with postbariatric hypoglycemia (PBH); test: Outpatient hypoglycemia captured by SMBG/eDiary; details: for Rate of Level 2 hypoglycemia, mean value (SD): SMBG <54 mg/dL; for Rate of Level 2 hypoglycemia, mean value (SD) / Rate of Level 1 hypoglycemia, mean value (SD): episodes normalized to 14 days, N = 17; for Rate of Level 1 hypoglycemia, mean value (SD): SMBG <70 mg/dL
How it was run: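 Outpatients logged each hypoglycaemic episode in an eDiary, using a glucometer (SMBG) over each 14-day period. Entries were symptoms, lowest SMBG, treatment, need for assistance, and postprandial or not. Levels were defined as Level 1 SMBG <70 mg/dL, Level 2 <54 mg/dL, and Level 3 needing another person's assistance. Rate was distinct episodes divided by days, normalised to 14 days. Placebo-adjusted LS means came from a mixed-effect model.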

[6] = plasma, end of each 14-day treatment period, SC
[7] = avexitide 30 mg twice daily SC, MMTT
[8] = avexitide 30 mg twice daily, MMTT
[9] = avexitide 60 mg once daily SC, MMTT
[10] = avexitide 60 mg once daily, MMTT

exendin (9-39) [Avexitide]
Serious adverse event (presyncope), reported as unrelated to study drug and self-limited ([1]; avexitide 60 mg once daily): 1 | Changes in vital signs, body weight, hematology or chemistry ([1]; both dosing regimens): No clinically significant changes | Patient withdrawals ([1]; both dosing regimens): no patient withdrawals | Treatment-related serious adverse events ([1]; both dosing regimens): no treatment-related serious adverse events | Tolerability ([1]; both dosing regimens, 28 days): well tolerated | Evidence of systemic plasma exposure ([2]; both dosing regimens): observed in all patients | Mean (AUC0-t) exposure, higher for 60 mg once daily than 30 mg twice daily [2, 6]: 40% | Peak (Cmax) exposure, higher for 60 mg once daily than 30 mg twice daily [2, 6]: 72% | No. events <54 mg/dL 8 AM-12 AM, mean value (SD) ([3]; avexitide 30 mg twice daily SC): 2.82 (3.00) | No. events <54 mg/dL 12 AM-8 AM, mean value (SD) ([3]; avexitide 30 mg twice daily SC): 2.34 (3.03) | % Time <54 mg/dL 8 AM-12 AM, mean value (SD) ([3]; avexitide 30 mg twice daily SC): 0.99 (1.12) % | % Time >250 mg/dL 24 hours, mean value (SD) ([3]; avexitide 30 mg twice daily SC): 0.99 (1.34) % | Reduction of mean percent time with glucose <54 mg/dL ([3]; avexitide 30 mg twice daily, blinded CGM): 50% | No. events <54 mg/dL 8 AM-12 AM, mean value (SD) ([3]; avexitide 60 mg once daily SC): 3.46 (2.48) | No. events <54 mg/dL 12 AM-8 AM, mean value (SD) ([3]; avexitide 60 mg once daily SC): 3.56 (4.18) | % Time <54 mg/dL 8 AM-12 AM, mean value (SD) ([3]; avexitide 60 mg once daily SC): 1.49 (1.70) % | % Time >250 mg/dL 24 hours, mean value (SD) ([3]; avexitide 60 mg once daily SC): 0.85 (0.98) % | Reduction of mean percent time with glucose <54 mg/dL ([3]; avexitide 60 mg once daily, blinded CGM): 24% | Percent time with glucose >250 mg/dL ([3]; blinded CGM, across treatment groups): less than 1% | Fewer participants requiring rescue during MMTT compared with placebo ([4]; avexitide 30 mg twice daily): 50% | GLP-1, AUC(0–180), mean value (SD) [4, 7]: 330.8 (140.5) h×mg/dL | Glucagon, AUC(0–180), mean value (SD) [4, 7]: 466.7 (131.2) h × mg/dL | Glucose, AUC(0–180), mean value (SD) [4, 7]: 320.0 (89.5) h × mg/dL | GLP-1, fasting, mean value (SD) [4, 7]: 12.7 (3.4) pg/mL | GLP-1, peak, mean value (SD) [4, 7]: 413.3 (193.6) pg/mL | Glucagon, fasting, mean value (SD) [4, 7]: 156.3 (0) pg/mL | Glucagon, peak, mean value (SD) [4, 7]: 196.7 (49.8) pg/mL | Glucose, AUC(peak:nadir), mean value (SD) [4, 7]: 192.3 (91.9) h × mg/dL | Glucose, fasting, mean value (SD) [4, 7]: 87.5 (6.0) mg/dL | Glucose, peak, mean value (SD) [4, 7]: 218.2 (45.2) mg/dL | Insulin, fasting, mean value (SD) [4, 7]: 4.5 (2.7) μIU/mL | Glucose, nadir (primary endpoint), mean value (SD) ([4]; avexitide 30 mg twice daily SC): 57.1 (16.5) mg/dL | Insulin, peak (secondary endpoint), mean value (SD) [4, 7]: 349.5 (156.9) μIU/mL | AUC glucose concentrations higher than placebo [4, 8]: 12% | Increase of mean plasma glucose nadir compared with placebo [4, 8]: 21% | LS mean postprandial insulin peak lower than with placebo [4, 8]: 104.53 μIU/mL | Reduction of peak insulin compared with placebo [4, 8]: 23% | Participants requiring rescue during MMTT ([4]; avexitide 30 mg twice daily): 24% | Fewer participants requiring rescue during MMTT compared with placebo ([4]; avexitide 60 mg once daily): 75% | GLP-1, AUC(0–180), mean value (SD) [4, 9]: 351.1 (127.5) h×mg/dL | Glucagon, AUC(0–180), mean value (SD) [4, 9]: 484.1 (96.7) h × mg/dL | Glucose, AUC(0–180), mean value (SD) [4, 9]: 338.1 (80.7) h × mg/dL | GLP-1, fasting, mean value (SD) [4, 9]: 12.7 (4.6) pg/mL | GLP-1, peak, mean value (SD) [4, 9]: 397.1 (150.2) pg/mL | Glucagon, fasting, mean value (SD) [4, 9]: 156.8 (2.2) pg/mL | Glucagon, peak, mean value (SD) [4, 9]: 182.9 (35.9) pg/mL | Glucose, AUC(peak:nadir), mean value (SD) [4, 9]: 204.6 (86.3) h × mg/dL | Glucose, fasting, mean value (SD) [4, 9]: 84.6 (4.2) mg/dL | Glucose, peak, mean value (SD) [4, 9]: 224.5 (47.3) mg/dL | Insulin, fasting, mean value (SD) [4, 9]: 4.1 (2.6) μIU/mL | Glucose, nadir (primary endpoint), mean value (SD) ([4]; avexitide 60 mg once daily SC): 59.2 (16.1) mg/dL | Insulin, peak (secondary endpoint), mean value (SD) [4, 9]: 357.2 (190.9) μIU/mL | AUC glucose concentrations higher than placebo [4, 10]: 18% | Increase of mean plasma glucose nadir compared with placebo [4, 10]: 26% | LS mean postprandial insulin peak lower than with placebo [4, 10]: 96.29 μIU/mL | Reduction of peak insulin compared with placebo [4, 10]: 21% | Participants requiring rescue during MMTT ([4]; avexitide 60 mg once daily): 12% | Postprandial concentrations of GLP-1 and glucagon relative to placebo ([4]; both avexitide treatment regimens, MMTT): significantly higher | Influence on fasting insulin, GLP-1, or glucagon ([4]; both dosing regimens, MMTT): no influence | Reduction of rate of SMBG <54 mg/dL (Level 2 hypoglycemia) compared with placebo ([5]; avexitide 30 mg twice daily): 40% | Reduction of rate of SMBG <70 mg/dL (Level 1 hypoglycemia) compared with placebo ([5]; avexitide 30 mg twice daily): 30% | Reduction of rate of severe hypoglycemia (Level 3) events ([5]; avexitide 30 mg twice daily): 23% | Rate of Level 2 hypoglycemia, mean value (SD) ([5]; avexitide 30 mg twice daily SC): 1.21 (1.65) | Rate of Level 1 hypoglycemia, mean value (SD) ([5]; avexitide 30 mg twice daily SC): 2.81 (2.13) | Reduction of rate of SMBG <54 mg/dL (Level 2 hypoglycemia) compared with placebo ([5]; avexitide 60 mg once daily): 60% | Reduction of rate of SMBG <70 mg/dL (Level 1 hypoglycemia) compared with placebo ([5]; avexitide 60 mg once daily): 61% | Reduction of rate of severe hypoglycemia (Level 3) events ([5]; avexitide 60 mg once daily): 56% | Rate of Level 2 hypoglycemia, mean value (SD) ([5]; avexitide 60 mg once daily SC): 0.81 (0.88) | Rate of Level 1 hypoglycemia, mean value (SD) ([5]; avexitide 60 mg once daily SC): 1.56 (1.27)
